Measurements: ChEMBL document CHEMBL5653613 (Mol Cancer Ther, 2013)
The source made the active and inactive calls. No cut-off for these calls is given here.

Experiments:
ZR-75-1 [1] = experiment: Induction of cell death of human ZR-75-1 cells with RON-/- at 5 umol/L incubated for 72 hrs followed by media replacement without compound measured upto 10 days by microscopic analysis; format: functional, cell-based; conditions: dose 5.0 µmol/L
ZR-75-1 [2] = experiment: Induction of apoptosis in human ZR-75-1 cells assessed as necrotic cells at 5 umol/L incubated for 3 days by Annexin V/PI staining based flow cytometry (reference value: 0.7 %); format: functional; conditions: dose 5 µmol/L; time 3 day; at 5 µM
T47D [3] = experiment: Induction of cell cycle arrest at telophase in human T47D cells at 5 umol/L preincubated for 24 hrs followed by extensive compound washout and subsequent culturing in compound-free media measured upto 120 mins by immunofluorescence staining based analysis; format: functional; conditions: dose 5.0 µmol/L
Method in brief: (§1)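 T-47D cells were treated at 37°C with 5 µmol/L for 24 h, washed extensively, then cultured in DMEM with 10% FBS for 30, 60 and 120 min. α- and γ-tubulin were detected by immunofluorescence with DAPI, imaged at 400×. The control was a 24 h preincubation with 5 µmol/L RO-3306. One of 2 experiments.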

T47D [4] = experiment: Disruption of microtubule dynamics in human T47D cells assessed as absence of functional bipolar spindle assembly at 5 umol/L incubated for 24 hrs by immunofluorescence staining based analysis; format: cell-based; conditions: dose 5.0 µmol/L
Method in brief: (§2)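 T-47D cells (1 × 10^6/dish) in RPMI-1640 with 5% FBS were treated with or without 5 µmol/L for 24, 48 and 72 h. Cells were fixed in cold acetone and stained with mouse anti-α-tubulin or anti-γ-tubulin, then an FITC anti-mouse IgG secondary, plus DAPI. Fluorescence microscopy, 200× magnification.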

[5] = Effect on cisplatin resistance in human T47D cells with compound-induced polyploidy assessed as change in cisplatin-induced cytotoxicity by measuring increase in cisplatin IC50 at 5 umol/L preincubated for 72 hrs followed by compound washout and subsequent cisplatin treatment for 72 hrs by MTS assay; format: functional, cell-based
T47D [6] = experiment: Induction of polyploidy in human T47D cells assessed as cells with 4N chromosome contents at 5 uM incubated for 24 hrs by PI staining based flow cytometry (reference value: 35); format: functional
MCF7 [7] = experiment: Induction of polyploidy in human MCF7 cells assessed as cells with 16N chromosome contents at 5 uM incubated for 48 hrs by PI staining based flow cytometry (reference value: 0); format: functional
ZR-75-1 [8] = experiment: Induction of polyploidy in human ZR-75-1 cells assessed as cells with 16N chromosome contents at 5 uM incubated for 72 hrs by PI staining based flow cytometry (reference value: 0); format: functional
T47D [9] = experiment: Inhibition of clonogenic growth in human T47D cells incubated for 10 days by Hema-3 staining based microscopy; format: functional, cell-based; conditions: dose 1-5 µmol/L, time 10.0 day
Method in brief: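 Colonies were stained with Hema-3, photographed under a microscope with a CCD camera, counted in duplicate, and expressed as % of control. Results are shown from 1 of 2 experiments.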

T47D [10] = experiment: Induction of polyploidy in human T47D cells at 5 umol/L incubated for 72 hrs by microscopic analysis relative to control; format: functional; conditions: dose 5 µmol/L, at 5 µM
Method in brief: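 Cells stained with Hema-3 and photographed under a light microscope with CCD camera. Polyploid cells scored as percent of the population.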

MCF7 [11] = experiment: Induction of polyploidy in human MCF7 cells at 5 umol/L by microscopic analysis; format: functional, cell-based; conditions: dose 5.0 µmol/L, time 72.0 hrs, TDE = time-dependent effect
ZR-75-1 [12] = experiment: Induction of polyploidy in human ZR-75-1 cells assessed as cells with 8N chromosome contents at 5 uM incubated for 24 hrs by PI staining based flow cytometry (reference value: 0); format: functional
T47D [13] = experiment: Disruption of microtubule dynamics in human T47D cells assessed as lack of chromosomal segregation at 5 umol/L incubated for 24 hrs by immunofluorescence staining based analysis; format: functional, cell-based; conditions: dose 5.0 µmol/L; method in brief: as §2
T47D [14] = experiment: Induction of cell cycle arrest at metaphase in human T47D cells assessed as disorganization of multipolar mitotic spindles at 5 umol/L preincubated for 24 hrs followed by extensive compound washout and subsequent culturing in compound-free media measured upto 3 days by immunofluorescence staining based analysis; format: functional; conditions: dose 5.0 µmol/L
T47D [15] = experiment: Induction of cell cycle arrest at metaphase in human T47D cells assessed as disorganization of multipolar mitotic spindles at 5 umol/L preincubated for 24 hrs followed by extensive compound washout and subsequent culturing in compound-free media measured upto 120 mins by immunofluorescence staining based analysis; format: functional; conditions: dose 5.0 µmol/L; method in brief: as §1
T47D [16] = experiment: Induction of polyploidy in human T47D cells assessed as cells with 8N chromosome contents at 5 uM incubated for 24 hrs by PI staining based flow cytometry (reference value: 0); format: functional
ZR-75-1 [17] = experiment: Induction of polyploidy in human ZR-75-1 cells assessed as cells with 4N chromosome contents at 5 uM incubated for 72 hrs by PI staining based flow cytometry (reference value: 35); format: functional
T-47D (Homo sapiens) = experiment: Disruption of microtubule dynamics in human T-47D cells at 5 umol/L incubated upto 72 hrs by immunofluorescence staining based analysis; conditions: dose 5.0 µmol/L
MCF7 [18] = experiment: Induction of polyploidy in human MCF7 cells assessed as cells with 8N chromosome contents at 5 uM incubated for 24 hrs by PI staining based flow cytometry (reference value: 0); format: functional
MCF7 [19] = experiment: Induction of polyploidy in human MCF7 cells assessed as cells with 8N chromosome contents at 5 uM incubated for 48 hrs by PI staining based flow cytometry (reference value: 0); format: functional
T47D [20] = experiment: Inhibition of cell proliferation of human T47D cells with RON-/- at 5 umol/L incubated for 72 hrs followed by media replacement without compound measured upto 10 days by microscopic analysis; format: functional, cell-based; conditions: dose 5.0 µmol/L
[21] = Effect on bleomycin resistance in human ZR-75-1 cells with compound-induced polyploidy assessed as change in bleomycin-induced cytotoxicity by measuring increase in bleomycin IC50 at 5 umol/L preincubated for 72 hrs followed by compound washout and subsequent bleomycin treatment for 72 hrs by MTS assay; format: functional, cell-based
MCF7 [22] = experiment: Cytotoxicity against human MCF7 cells at 1 to 2.5 umol/L incubated for 72 hrs by MTS assay; format: functional, cell-based; conditions: dose 1-2.5 µmol/L
MCF7 [23] = experiment: Induction of apoptosis in human MCF7 cells assessed as viable cells at 5 umol/L incubated for 3 days by Annexin V/PI staining based flow cytometry (reference value: 98.1 %); format: functional; conditions: MCF7, 72 h, dose 5 µmol/L, time 3 day, read-out: Activity
T47D [24] = experiment: Induction of polyploidy in human T47D cells assessed as cells with 2N chromosome contents at 5 uM incubated for 24 hrs by PI staining based flow cytometry (reference value: 48); format: functional
ZR-75-1 [25] = experiment: Induction of polyploidy in human ZR-75-1 cells assessed as cells with 8N chromosome contents at 5 uM incubated for 48 hrs by PI staining based flow cytometry (reference value: 0); format: functional
[26] = Cmax in athymic mouse xenografted with human GTL-16 cells at 6.25 mg/kg, po qd for 14 days consecutively; format: ADME, organism-based; conditions: in vivo, time 14 day
[27] = Effect on cisplatin resistance in human ZR-75-1 cells with compound-induced polyploidy assessed as change in cisplatin-induced cytotoxicity by measuring increase in cisplatin IC50 at 5 umol/L preincubated for 72 hrs followed by compound washout and subsequent cisplatin treatment for 72 hrs by MTS assay; format: functional, cell-based
MCF7 [28] = experiment: Induction of apoptosis in human MCF7 cells assessed as early cells at 5 umol/L incubated for 3 days by Annexin V/PI staining based flow cytometry (reference value: 0.1 %); format: functional; conditions: dose 5 µmol/L; time 3 day; at 5 µM

For CCOc1ccn(-c2ccc(F)cc2)c(=O)c1C(=O)Nc1ccc(Oc2ccnc(N)c2Cl)c(F)c1 [BMS-777607], the Activity (ZR-75-1 [1]) was “inactive”, the Activity (ZR-75-1 [2]) was 1.8% and the Activity (T47D [3]) was “Active”. For the same compound, the Activity (T47D [4]) was “Active”, the IC50 [5] was 9.1 nM and the Activity (T47D [6]) was 20. The Activity (MCF7 [7]) was 0, the Activity (ZR-75-1 [8]) was 32 and the inhibition (T47D [9]) was “Dose-Dependent Effect”. The Activity (T47D [10]) was 78%, the Activity (MCF7 [11]) was “Tde” and the Activity (ZR-75-1 [12]) was 14. For the same compound, the Activity (T47D [13]) was “Active”, the Activity (T47D [14]) was “Active” and the Activity (T47D [15]) was “Active”. The Activity (T47D [16]) was 26, the Activity (ZR-75-1 [17]) was 12 and the Activity (T-47D (Homo sapiens)) was “Active”. The Activity (MCF7 [18]) was 14, the Activity (MCF7 [19]) was 25.5 and the inhibition (T47D [20]) was “inactive”. The IC50 [21] was 2260 nM, the Activity (MCF7 [22]) was “inactive” and the viability at 5 µM (MCF7 [23]) was 97.3%. For the same compound, the Activity (T47D [24]) was 7.5, the Activity (ZR-75-1 [25]) was 20 and the Cmax [26] was 4.5 µM. It also gave an IC50 [27] of 3.4 nM and an Activity (MCF7 [28]) of 0.2%.
